S100A4 MyoIIA = blocks human S100A4 binding to myosin IIA peptide; P26447; S100A4/TAMRA-MyoIIA peptide fluorescence polarization; inhibition, % at 10.7 µM; actives 0.14% (n = 360,000);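 active means mean inhibition of at least 70% across replicates, with every replicate also reaching that level; inconclusive means mean inhibition reaches 70% but some replicates fall short; inactive means mean inhibition below 70%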
Target sequence (P26447 whole entry, looked up): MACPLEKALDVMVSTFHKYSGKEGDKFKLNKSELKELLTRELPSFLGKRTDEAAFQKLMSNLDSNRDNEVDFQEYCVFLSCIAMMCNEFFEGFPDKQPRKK
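incubation = readout 5 min after mixing, signal stable up to 60 min | system = S100A4 monomer protein | buffer or medium = HEPES pH 7.2 with CaCl2, KCl, NaCl, DTT, Triton | benchmarks = neutral control DMSO, positive control TFP | also added = fluorescent myosin IIA peptide, 5 nM | compound dosing = one concentration per compound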
PvdQ acylase = blocks Pseudomonas aeruginosa PvdQ acylase activity; purified PvdQ acylase, fluorescence plate reader; AID 488965; inhibition, % at 10 µM; actives 0.063% (n = 340,000); in the data active means inhibition above about 30%, passing the limit was not always enough; inconclusive means no clear call, values can overlap the other calls;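 further: 0% = vehicle neutral wells and 100% = reference inhibitor wells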
RAD54 inh = inhibitors of human RAD54 branch migration; RAD54 Holliday junction branch migration, FAM/BHQ fluorescence; Q92698; actives 0.14% (n = 360,000); AID 602329; inhibition, % at 10.4 µM;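 active means mean normalized replicate activity at least 40 and at least half of replicates scoring 40 or more; inconclusive means only one of the two criteria met; inactive means mean below 40 and under half of replicates reaching 40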;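 further: 0% = median of neutral control wells and 100% = median of positive control wells; inhibitors cause a drop in the FAM fluorescence signal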
dFosB act = enhances mouse delta FosB homodimer DNA binding; P13346; purified delta FosB, TAMRA-CDK5 oligo fluorescence polarization; percent of positive-control signal above neutral wells; activation, % at 25 µM; actives 0.99% (n = 340,000);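 active means mean activation above about 17%, with every replicate also reaching it, limit read from the data, passing the limit was not always enough; inconclusive means only one of the two conditions met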
Target sequence (P13346 whole entry, looked up): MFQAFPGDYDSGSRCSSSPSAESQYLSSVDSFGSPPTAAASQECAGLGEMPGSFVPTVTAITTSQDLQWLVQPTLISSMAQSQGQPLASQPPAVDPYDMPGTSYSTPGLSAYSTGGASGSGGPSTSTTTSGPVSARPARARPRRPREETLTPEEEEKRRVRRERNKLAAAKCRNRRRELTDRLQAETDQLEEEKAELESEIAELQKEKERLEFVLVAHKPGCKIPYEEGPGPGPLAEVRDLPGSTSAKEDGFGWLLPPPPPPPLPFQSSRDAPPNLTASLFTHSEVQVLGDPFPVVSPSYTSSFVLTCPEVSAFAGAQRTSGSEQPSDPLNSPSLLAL
SR-BI DiI inh = mouse SR-BI HDL lipid transfer inhibition; Q61009; ldlA[mSR-BI] CHO cells, DiI-HDL uptake fluorescence, 3 h; inhibition, % at 12.5 µM; actives 0.96% (n = 320,000); AID 488896;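 active means mean replicate inhibition of at least 70% and a set share of replicates each scoring 70 or more; inconclusive means meets just one of the two criteria; inactive means fails both criteria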;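 further: 0% = median of neutral control wells and 100% = median of positive control wells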
SR-BI DiI-HDL act = activators of SR-BI mediated HDL lipid uptake; CHO ldlA[mSR-BI] cells, DiI-HDL uptake fluorescence, 3 h; 100 = double the neutral-control signal; activation, % at 12.5 µM; actives 0.096% (n = 320,000); AID 504775;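 active means mean replicate activation of at least 60% and every replicate at or above 60%; inconclusive means mean or all-replicate condition met, but not both; inactive means mean below 60% and not all replicates reaching 60%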;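 further: 0% = median plate neutral-control signal and 100% = twice that signal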
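Assay system: CHO ldlA[mSR-BI] cells, LDL receptor-null, SR-BI overexpressing; medium: Ham's F12 with 0.5% BSA, HEPES 25 mM, pH 7.4; also added: DiI-HDL 10 µg/mL; timing: 3 h uptake period with compound, 37 °C; signal: DiI fluorescence, bottom read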
DiI quencher = counter-screen for SR-BI lipid transfer inhibitors: DiI fluorescence quenchers | cell-free DiI-HDL fluorescence quenching, 30 min | actives 20% (n = 470) | shares compounds with SR-BI DiI inh | AC50, µM (top dose mostly 35 µM), without a hit: at the top dose activity change, negative = quenching;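 active means quenching, a falling signal, with AC50 below a set limit tied to the top valid dose, actives reach about 32 µM in these data; inconclusive means no clear call, values can overlap the other calls; inactive means rising signal, and the rest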
Active calls of the source: *; i = inactive; ? = inconclusive; nt = no result given. Rows were chosen to be rich in hits. Some 1.6% of all compounds tested hit in one or more screens of this group.

SMILES	S100A4 MyoIIA	PvdQ acylase	RAD54 inh	dFosB act	SR-BI DiI inh	SR-BI DiI-HDL act	DiI quencher
O=C(C[C@H]1CC[C@@H]2[C@H](COC[C@H](O)CN2Cc2cc(F)ccc2F)O1)NCc1ccc(Cl)cc1	3.8	nt	-10.2	nt	nt	nt	nt
COc1ccccc1CNC(=O)C1CCN(C(=O)c2sccc2-n2cccc2)CC1	-6.3	-3.8	3.4	-3.9	?	-70.9	-1.7%
CC(C)c1cc(CNC(=O)C2CCC(=O)N(CCc3ccc(Cl)cc3)C2)on1 (stereo unspecified)	-5.1	-6.7	-8.3	-2.2	78.4*	-78.4	-1.2%
C/C(=N/NC(=O)c1ccncc1)c1ccc(NC(=O)c2ccccc2)cc1	0.4	-10.8	-6.8	-3.6	8.7	-8.7	nt
COc1ccccc1Nc1nc(-c2c(C)[nH]c3ccccc23)cs1	nt	-2.7	nt	-4.3	71.7*	-71.7	5.61µM*
CN(C)C(=O)c1cccc(-c2ccc3c(c2)[C@@H]2[C@@H](CCN2C(=O)C2CCC2)[C@@H](CO)N3)c1	-3.5	nt	nt	nt	nt	nt	nt
CO[C@@H]1CN(C)C(=O)c2cc(NC(=O)c3cnccn3)ccc2OC[C@H](C)N(C(C)=O)C[C@H]1C	-2.0	nt	2.9	nt	nt	nt	nt
CN(C)C(=O)C[C@@H]1CC[C@@H](NC(=O)Nc2cccc(F)c2)[C@H](CO)O1	-11.8	nt	-3.0	nt	nt	nt	nt
O=C(c1ccc(S(=O)(=O)NCc2ccco2)cc1)N1CCN(Cc2ccc3c(c2)OCO3)CC1	0.8	-9.3	-1.2	-20.6	?	-71.0	-0.2%
COc1ccc(OC[C@@H](O)CNC(=O)c2cccc3c2C(=O)c2ccc(-c4ccc(F)cc4OCc4ccccc4)cc2S3(=O)=O)cc1	nt	16.9	-6.3	-3.8	80.2*	-80.2	-18.9%
COc1ccc(CN2CCN(C(=O)c3ccc(S(=O)(=O)NCc4ccco4)cc3)CC2)cc1F	0.7	-7.0	nt	-8.6	?	-72.0	-1.5%
Cc1cccc(C(=O)Nc2ccc3c(c2)C(=O)NC3=O)c1	2.2	-15.1	0.2	2.2	-4.6	4.6	nt
COc1ccc(OCCSc2nnc(-c3cccnc3)n2N)cc1	nt	1.5	4.4	-0.5	106.0*	-106.0	-0.9%
Cc1cc(C)cc(N(CCC#N)C(=O)COC(=O)CCc2c[nH]c3ccccc23)c1	-1.8	-9.2	4.8	-12.1	?	-73.8	-13.2%
NC(=O)C1CCN(CC(=O)NC2CCCc3ccccc32)CC1 (stereo unspecified)	0.7	-10.9	nt	-0.4	-6.6	6.6	nt
COc1ccc(C2/C=C\CN(S(=O)(=O)c3ccc4ccccc4c3)CC(=O)N2Cc2ccc(F)cc2)cc1 (stereo unspecified)	1.7	-11.0	6.0	-3.4	48.3	-48.3	4.3%
C[C@@H]1CCCCO[C@H](CN(C)S(=O)(=O)c2ccc(F)cc2)[C@H](C)CN([C@H](C)CO)C(=O)c2cc(NC(=O)NC3CCCCC3)ccc2O1	15.1	nt	-7.3	nt	nt	nt	nt
CCCC(=O)N1CC2(CN(S(=O)(=O)CC)C2)c2c(n(C)c3cc(OC)ccc23)[C@H]1CO	2.2	nt	nt	nt	nt	nt	nt
CN(C)C(=O)C[C@@H]1C[C@H]2c3cc(NC(=O)Nc4ccccc4)ccc3O[C@H]2[C@@H](CO)O1	nt	nt	-3.3	nt	nt	nt	nt
O=C(Nc1ccc(-c2csc(Nc3ccccc3)n2)cc1)c1cccc(C(F)(F)F)c1	1.2	0.4	6.4	1.6	113.7*	-113.7	1.54µM*
Cc1ccc(CCNC(=O)C2CCN(C(=O)c3sccc3-n3cccc3)CC2)cc1	nt	-10.0	nt	-7.7	49.7	-49.7	-2.1%
C[C@@H]1CN([C@@H](C)CO)C(=O)Cc2cc(NS(=O)(=O)c3ccccc3)ccc2O[C@@H]1CN(C)Cc1ccc2c(c1)OCO2	9.0	nt	-8.0	nt	nt	nt	nt
Cc1ccc(OCC(=O)NNC(=O)C2CCN(c3ncnc4sc(C)c(C)c34)CC2)cc1	0.6	-6.4	nt	-2.2	80.0*	-80.0	2.7%
CO[C@H]1CC[C@H]2CCOc3ccc(C#N)cc3C(=O)N(C)CCCC(=O)N(C)C[C@@H]1O2	-7.4	nt	10.0	nt	nt	nt	nt
Cc1ccc(S(=O)(=O)N(C)C[C@H]2Oc3ccc(NS(=O)(=O)c4ccc(F)cc4)cc3CC(=O)N([C@H](C)CO)C[C@H]2C)cc1	-5.8	nt	-0.9	nt	nt	nt	nt
SMILES	S100A4 MyoIIA	PvdQ acylase	RAD54 inh	dFosB act	SR-BI DiI inh	SR-BI DiI-HDL act	DiI quencher
Cc1ccn2c(Nc3ccccc3C)c(-c3ccccn3)nc2c1	-10.4	2.1	1.3	8.6	nt	nt	nt
Cc1cc(C)c(/C=N/NC(=O)c2nnn(-c3nonc3N)c2CN2CCC(C)CC2)c(C)c1	2.7	-17.6	0.1	-24.4	29.0	-29.0	nt
CCOC(=O)COn1c2c(c3c4no[n+]([O-])c4ccc31)CCCC2	nt	-1.0	1.6	-0.7	-5.8	5.8	nt
O=C(Nc1ccccc1F)N1C[C@@H]2[C@H](c3ccccc31)[C@H](CO)N2C(=O)C1CCCC1	2.1	nt	-7.8	nt	nt	nt	nt
COCCCNc1nc2c(-c3cccc(C)c3)nnn2c2ccccc12	9.4	-6.9	-3.7	-5.4	103.1*	-103.1	9.7%
CCOC(=O)c1cccc(NC(=O)Nc2cc(OC)ccc2OC)c1	nt	-4.2	1.7	-11.0	109.3*	-109.3	4.81µM*
Cc1ccc2nc(-c3ccccc3)cc(C(=O)N3CCN(c4ccccc4O)CC3)c2c1	-4.1	-5.8	4.6	1.2	34.7	-34.7	-11.4%
COCCCN1C(=O)[C@@]2(Cc3ccccc31)c1ccccc1C(=O)N(C1CCCCC1)[C@H]2c1ccc(CO)cc1	2.6	nt	2.9	nt	nt	nt	nt
CC(C)[C@H](NC(=O)c1ccco1)C(=O)OCC(=O)c1ccc2c(c1)NC(=O)CO2	1.7	-15.9	nt	-0.1	-20.2	20.2	-5.2%
CC(C)NC(=O)N(C)C[C@H]1Oc2cc(C#C[C@@H](C)O)ccc2S(=O)(=O)N([C@@H](C)CO)C[C@@H]1C	-3.3	nt	-9.3	nt	nt	nt	nt
C[C@H]1CN([C@@H](C)CO)S(=O)(=O)c2ccc(/C=C/c3ccccc3)cc2O[C@@H]1CN(C)Cc1cncnc1	3.8	nt	2.7	nt	nt	nt	nt
CN(C)CC(=O)N[C@H]1CC[C@H](CC(=O)NCc2ccc(Cl)cc2)O[C@@H]1CO	63.0	nt	5.1	nt	nt	nt	nt
COc1ccc(S(=O)(=O)N2CCC(C(=O)NN3CCCCC3)CC2)cc1OC	-2.0	-12.9	-28.8	0.9	-8.6	8.6	-1.9%
Cc1ccccc1CN1CCN(C(=O)c2ccc(S(=O)(=O)NCc3ccco3)cc2)CC1	0.8	1.1	-2.3	-11.7	63.7	-63.7	-2.5%

Screening data from PubChem.
